Measured values as given in ChEMBL document CHEMBL3779892, “Increasing the binding affinity of VEGFR-2 inhibitors by extending their hydrophobic interaction with the active site: Design, synthesis and biological evaluation of 1-substituted-4-(4-methoxybenzyl)phthalazine derivatives” (Eur J Med Chem, 2016).

How the values were obtained:
Type in all cases: functional
[1] = Growth inhibition of human BT549 cells at 10 uM after 48 hrs by sulforhodamine B assay; conditions: BT-549, 48 h, read-out: GI
Summary of the method: (§1)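 Run at NCI on the 60-line panel. Cells grown in RPMI 1640 with 5% FBS and 2 mM L-glutamine, plated at 5000–40,000 cells/well by doubling time, and held 24 h at 37 °C before dosing. Drug (DMSO stock) given at a single final 10 µM in triplicate wells for 48 h. Adherent cells fixed with cold TCA (10% final), suspension cells with 16% TCA. SRB stain read at 515 nm. Percent growth from Tz, C and Ti.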

T47D = test: Growth inhibition of human T47D cells at 10 uM after 48 hrs by sulforhodamine B assay; conditions: read-out: GI
Summary of the method: (§2)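 NCI-60 panel, adherent cells grown in RPMI 1640 with 5% FBS and 2 mM L-glutamine, plated at 5000–40,000 cells/well and preincubated 24 h at 37 °C, 5% CO2. 10 µM final compound from DMSO stock, triplicate wells, 48 h. Fixed with cold TCA (10% final, 60 min, 4 °C) and stained with 0.4% SRB. Absorbance read at 515 nm; growth calculated against time-zero and control wells.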

MDA-MB-231 = test: Growth inhibition of human MDA-MB-231 cells at 10 uM after 48 hrs by sulforhodamine B assay; conditions: MDA-MB-231, 48 h, read-out: GI; summary of the method: as §1
CCRF-CEM = test: Growth inhibition of human CCRF-CEM cells at 10 uM after 48 hrs by sulforhodamine B assay; conditions: read-out: GI; summary of the method: as §1
K562 = test: Growth inhibition of human K562 cells at 10 uM after 48 hrs by sulforhodamine B assay; conditions: K562, 48 h, read-out: GI; summary of the method: as §1
A549 = test: Growth inhibition of human A549 cells at 10 uM after 48 hrs by sulforhodamine B assay; conditions: A549, 48 h, read-out: GI; summary of the method: as §1
[2] = Growth inhibition of human HOP62 cells at 10 uM after 48 hrs by sulforhodamine B assay; conditions: HOP-62, 48 h, read-out: GI; summary of the method: as §1
[3] = Growth inhibition of human HOP92 cells at 10 uM after 48 hrs by sulforhodamine B assay; conditions: HOP-92, 48 h, read-out: GI; summary of the method: as §1
NCI-H226 = test: Growth inhibition of human NCI-H226 cells at 10 uM after 48 hrs by sulforhodamine B assay; conditions: NCI-H226, 48 h, read-out: GI; summary of the method: as §1
NCI-H23 = test: Growth inhibition of human NCI-H23 cells at 10 uM after 48 hrs by sulforhodamine B assay; conditions: NCI-H23, 48 h, read-out: GI; summary of the method: as §1
NCI-H322M = test: Growth inhibition of human NCI-H322M cells at 10 uM after 48 hrs by sulforhodamine B assay; conditions: read-out: GI; summary of the method: as §1
NCI-H460 = test: Growth inhibition of human NCI-H460 cells at 10 uM after 48 hrs by sulforhodamine B assay; conditions: NCI-H460, 48 h, read-out: GI; summary of the method: as §1
NCI-H522 = test: Growth inhibition of human NCI-H522 cells at 10 uM after 48 hrs by sulforhodamine B assay; conditions: NCI-H522, 48 h, read-out: GI; summary of the method: as §1
[4] = Growth inhibition of human COLO205 cells at 10 uM after 48 hrs by sulforhodamine B assay; conditions: COLO 205, 48 h, read-out: GI; summary of the method: as §1
[5] = Growth inhibition of human HCT15 cells at 10 uM after 48 hrs by sulforhodamine B assay; conditions: HCT-15, 48 h, read-out: GI; summary of the method: as §1
HT-29 = test: Growth inhibition of human HT-29 cells at 10 uM after 48 hrs by sulforhodamine B assay; conditions: HT-29, 48 h, read-out: GI; summary of the method: as §1
[6] = Growth inhibition of human SF268 cells at 10 uM after 48 hrs by sulforhodamine B assay; conditions: SF-268, 48 h, read-out: GI; summary of the method: as §1
[7] = Growth inhibition of human SF295 cells at 10 uM after 48 hrs by sulforhodamine B assay; conditions: SF-295, 48 h, read-out: GI; summary of the method: as §1
[8] = Growth inhibition of human SF539 cells at 10 uM after 48 hrs by sulforhodamine B assay; conditions: SF-539, 48 h, read-out: GI; summary of the method: as §1
[9] = Growth inhibition of human SNB19 cells at 10 uM after 48 hrs by sulforhodamine B assay; conditions: SNB-19, 48 h, read-out: GI; summary of the method: as §1
U-251 = test: Growth inhibition of human U251 cells at 10 uM after 48 hrs by sulforhodamine B assay; conditions: U-251, 48 h, read-out: GI; summary of the method: as §2
[10] = Growth inhibition of human LOXIMVI cells at 10 uM after 48 hrs by sulforhodamine B assay; conditions: LOX IMVI, read-out: GI; summary of the method: as §1
Malme-3M = test: Growth inhibition of human MALME-3M cells at 10 uM after 48 hrs by sulforhodamine B assay; conditions: read-out: GI; summary of the method: as §1
M14 = test: Growth inhibition of human M14 cells at 10 uM after 48 hrs by sulforhodamine B assay; conditions: M14, 48 h, read-out: GI; summary of the method: as §1
SK-MEL-28 = test: Growth inhibition of human SK-MEL-28 cells at 10 uM after 48 hrs by sulforhodamine B assay; conditions: SK-MEL-28, 48 h, read-out: GI; summary of the method: as §1
[11] = Growth inhibition of human UACC62 cells at 10 uM after 48 hrs by sulforhodamine B assay; conditions: UACC-62, 48 h, read-out: GI; summary of the method: as §2
[12] = Growth inhibition of human IGROV1 cells at 10 uM after 48 hrs by sulforhodamine B assay; conditions: IGROV-1, 48 h, read-out: GI; summary of the method: as §1
[13] = Growth inhibition of human OVCAR4 cells at 10 uM after 48 hrs by sulforhodamine B assay; conditions: OVCAR-4, 48 h, read-out: GI; summary of the method: as §1
[14] = Growth inhibition of human OVCAR5 cells at 10 uM after 48 hrs by sulforhodamine B assay; conditions: OVCAR-5, 48 h, read-out: GI; summary of the method: as §1
[15] = Growth inhibition of human OVCAR8 cells at 10 uM after 48 hrs by sulforhodamine B assay; conditions: OVCAR-8, 48 h, read-out: GI; summary of the method: as §1
[16] = Growth inhibition of human NCI-ADR-RES cells at 10 uM after 48 hrs by sulforhodamine B assay; conditions: read-out: GI; summary of the method: as §1
[17] = Growth inhibition of human SKOV3 cells at 10 uM after 48 hrs by sulforhodamine B assay; conditions: SK-OV-3, 48 h, read-out: GI; summary of the method: as §1
ACHN = test: Growth inhibition of human ACHN cells at 10 uM after 48 hrs by sulforhodamine B assay; conditions: read-out: GI; summary of the method: as §1
[18] = Growth inhibition of human Caki1 cells at 10 uM after 48 hrs by sulforhodamine B assay; conditions: CAKI-1, 48 h, read-out: GI; summary of the method: as §1
[19] = Growth inhibition of human RXF393 cells at 10 uM after 48 hrs by sulforhodamine B assay; conditions: RXF 393, 48 h, read-out: GI; summary of the method: as §1
[20] = Growth inhibition of human UO31 cells at 10 uM after 48 hrs by sulforhodamine B assay; conditions: UO-31, 48 h, read-out: GI; summary of the method: as §2
MCF7 = test: Growth inhibition of human MCF7 cells at 10 uM after 48 hrs by sulforhodamine B assay; conditions: MCF7, 48 h, read-out: GI; summary of the method: as §1

Measured: inhibition of growth at 10 µM

COc1ccc(Cc2nnc(Nc3ccccc3)c3ccccc23)cc1
< 31%: [11]
38%: [20]
49%: [3]
< 30%: all other assays above

COc1ccc(Cc2nnc(Nc3cccc(C(F)(F)F)c3)c3ccccc23)cc1
45%: NCI-H522 | [9]
40%: NCI-H226 | [16]
41%: [5]
31%: [13] | ACHN
38%: [7]
50%: NCI-H460
57%: A549
49%: K562 | HT-29
42%: NCI-H23 | [11]
66%: [20]
39%: CCRF-CEM
35%: [15] | MCF7
46%: MDA-MB-231
63%: [3]
36%: [8]
34%: [19]
44%: U-251
32%: [18]
37%: [12]
56%: T47D
< 30%: all other assays above

COc1ccc(Cc2nnc(Nc3cccc(Cl)c3)c3ccccc23)cc1
45%: K562 | A549
63%: [3]
41%: T47D
61%: [20]
31%: HT-29 | ACHN
39%: MDA-MB-231 | [11]
34%: NCI-H460 | U-251
37%: [9]
32%: [16]
35%: NCI-H226 | [8]
33%: [5] | [7]
50%: NCI-H522
< 30%: all other assays above

COc1ccc(Cc2nnc(Nc3ccc(C#N)cc3)c3ccccc23)cc1
50%: T47D
49%: [20]
36%: [3]
< 30%: all other assays above
